Article PMC4171190 (Fitoterapia, 2014)
Read-outs that look alike come from different tables or passages of the source. Marks after values point to notes of the source that are not given here. Values belong to the molecule of their own block, whether it stands above or below them.

Experiments:
alpha7 nAChR = alpha7 nAChR (Rattus norvegicus, UniProt Q05941); assay: [3H]-MLA displacement from rat hippocampal membranes; assay type: binding
[1] = molecular target: nicotinic binding sites on BV2 membranes; assay: [3H]-epibatidine saturation binding on BV2 membranes; set-up: species or system murine; conditions: read-out: Kd, saturation binding; BV2 microglia membranes
[2] = test system: LPS stimulated BV2 microglia; assay: Inhibition of TNF-alpha release from LPS stimulated BV2 microglia; assay type: cell-based, murine; conditions: flavonoid alone; 10μg/ml LPS 24h
Summary of the method: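 Murine BV2 cells seeded at 5×10^5 cells/well in 24-well plates, adhered overnight, then given 1h serum-free pretreatment with test compound (±10μM MLA or 1μM nicotine) before 10μg/ml LPS for 24h. Supernatants frozen, then assayed by mouse TNF-alpha ELISA. Release expressed as % of LPS alone, normalised to resazurin viability when groups differed. Sigmoidal fits, fixed vs variable slope compared by F-test.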

[3] = test system: LPS stimulated BV2 microglia; assay: Inhibition of NO release from LPS stimulated BV2 microglia; assay type: cell-based, murine
Summary of the method: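 BV2 murine microglia (DMEM/F-12, 10% FBS, 37°C, 5% CO2) trypsinised, seeded 5×10^5 cells/well in 24-well plates, adhered overnight. Pretreated 1h serum-free with test compound (±10μM MLA or 1μM nicotine), then 10μg/ml LPS for 24h. Supernatant nitrite read immediately by Griess, A550, against NaNO2 standard. Expressed as % of LPS alone; sigmoidal fits, fixed vs variable slope compared by F-test.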

[4] = IC50 [3H]-MLA displacement, rat hippocampal membranes, 2nM [3H]-MLA
[5] = pIC50 [3H]-MLA displacement, rat hippocampal membranes, 2nM [3H]-MLA

alpha7 nAChR, sequence (Q05941 23-502): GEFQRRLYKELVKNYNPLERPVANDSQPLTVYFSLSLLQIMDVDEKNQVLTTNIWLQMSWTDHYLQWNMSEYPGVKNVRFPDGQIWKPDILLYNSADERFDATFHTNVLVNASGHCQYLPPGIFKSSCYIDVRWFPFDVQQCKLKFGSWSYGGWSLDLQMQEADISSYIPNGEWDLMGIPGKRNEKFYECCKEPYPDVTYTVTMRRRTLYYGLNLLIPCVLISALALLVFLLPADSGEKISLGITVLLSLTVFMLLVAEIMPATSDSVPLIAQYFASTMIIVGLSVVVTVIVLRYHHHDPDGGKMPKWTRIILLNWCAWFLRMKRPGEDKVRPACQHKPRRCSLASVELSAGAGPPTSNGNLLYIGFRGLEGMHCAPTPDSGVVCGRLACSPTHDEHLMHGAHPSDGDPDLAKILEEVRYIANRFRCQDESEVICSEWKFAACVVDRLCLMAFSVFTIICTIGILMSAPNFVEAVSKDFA

IC50 (alpha7 nAChR; [4]): 238 µM
SMILES: COc1ccc(-c2oc3cc(O)cc(O)c3c(=O)c2O)cc1O [Tamarixetin]

SMILES: COc1cc(-c2[o+]c3cc(O)cc(O)c3cc2O)cc(OC)c1O [Malvidin]
IC50 (alpha7 nAChR): 90 µM

SMILES: O=c1c(O)c(-c2ccc(O[C@@H]3O[C@H](CO)[C@@H](O)[C@H](O)[C@H]3O)c(O)c2)oc2cc(O)cc(O)c12 [Spiraeoside]
IC50 (alpha7 nAChR; [4]): 8.35 µM

IC50 (alpha7 nAChR; [4]): 66.1 µM
SMILES: O=c1cc(-c2ccccc2)oc2cc(O)c(O)c(O)c12 [Baicalein]

SMILES: Clc1ccc(C2CC3CCC2N3)cn1 (centres unmarked) [[^3H]-epibatidine]
Kd [1]: 0.0065 µM

SMILES: COc1cc(O)c2c(c1)O[C@H](c1ccc(O)cc1)CC2=O [Sakuranetin]
Hill slope, inhibition of TNF-alpha release [2]: -1.0 ^**
effect of added MLA on anti-inflammatory properties (NO and TNF-alpha release) ([3]; addition of MLA, LPS stimulated BV2): no effect
Hill slope, inhibition of NO release ([3]; flavonoid alone, 10μg/ml LPS 24h): -1.0 ^**

SMILES: O=c1c(-c2ccc(O)cc2)coc2cc(O[C@@H]3O[C@H](CO)[C@@H](O)[C@H](O)[C@H]3O)ccc12 [Daidzin]
IC50 (alpha7 nAChR; [4]): 120 µM

SMILES: CN1CCC[C@H]1c1cccnc1 [nicotine, (-)-nicotine]
effect alone on LPS induced release of inflammatory mediators ([3]; 1μM, alone): no effect alone
effect of mecamylamine on inhibition of NO release ([3]; 10μM mecamylamine): blocked
maximal inhibition of LPS elicited release of NO ([3]; 1h pretreatment, 10μg/ml LPS 24h): ~20%

SMILES: COc1cc(-c2[o+]c3cc(O)cc(O)c3cc2O[C@@H]2O[C@H](CO)[C@@H](O)[C@H](O)[C@H]2O)cc(O)c1O [Petunidin-3-glucoside]
pIC50 [3H]-MLA displacement (alpha7 nAChR; rat hippocampal membranes, 2nM [3H]-MLA): 2.464 ± 0.95
IC50 (alpha7 nAChR; read-out: IC50 [3H]-MLA displacement, rat hippocampal membranes, 2nM [3H]-MLA): 3430 µM

SMILES: COc1cc(-c2oc3cc(O)cc(O)c3c(=O)c2O)ccc1O [Isorhamnetin]
IC50 (alpha7 nAChR; [4]): 46.5 µM
IC50 (alpha7 nAChR; [5]): 46.6 µM

IC50 (alpha7 nAChR): 14.3 µM
SMILES: O=c1c(O)c(-c2ccc(O)c(O)c2)oc2cc(O)c(O)c(O)c12 [Quercetagetin]

IC50 (alpha7 nAChR; [5]): 21.5 µM
SMILES: O=c1c(O[C@@H]2O[C@H](CO)[C@@H](O)[C@H](O)[C@H]2O)c(-c2ccc(O)c(O)c2)oc2cc(O)cc(O)c12 [Isoquercitrin]

IC50 (alpha7 nAChR; [4]): 496 µM
SMILES: O=c1c(O[C@@H]2O[C@H](CO)[C@@H](O)[C@H](O)[C@H]2O)c(-c2ccc(O)cc2)oc2cc(O)cc(O)c12 [Astragalin]

IC50 (alpha7 nAChR; [4]): 11.4 µM
IC50 (alpha7 nAChR; [5]): 11.5 µM
SMILES: O=c1c(O)c(-c2ccc(O)c(O)c2)oc2cc(O)cc(O)c12 [Quercetin]

SMILES: COc1cc(O)c2c(=O)c(O)c(-c3ccc(O)c(O)c3)oc2c1 [Rhamnetin]
IC50 (alpha7 nAChR; [5]): 1.11 µM
Hill slope, inhibition of TNF-alpha release [2]: -3.5 ± 4.1
